{
  "source": "paper PMC5990500",
  "about": "(Neurology and Therapy, 2017)",
  "key": {"[1]": {"conditions": "healthy male volunteers, single oral dose; cited from earlier work"}, "[2]": {"assay_type": "in vivo, human", "how_it_was_run": "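Randomized, double-blind, placebo-controlled study in DSM-IV schizophrenia patients (18–55 y, clinically stable, on one antipsychotic). Plasma AUC0−∞, Cmax and tmax taken on day 1, and AUCtau,ss, Cmax,ss and tmax,ss at steady state (day 14). Dose proportionality was fitted by log-log linear regression.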"}, "cGMP [3]": {"tested_on": "cGMP", "conditions": "cited from earlier work"}, "healthy male volunteers": {"tested_on": "healthy male volunteers", "conditions": "cited from earlier work"}, "rat hippocampal slices": {"tested_on": "rat hippocampal slices", "conditions": "application to rat hippocampal slices; cited from earlier work"}, "memory performance": {"tested_on": "memory performance", "conditions": "cited from earlier work"}, "cGMP [4]": {"tested_on": "cGMP", "conditions": "healthy male volunteers, single oral dose; cited from earlier work"}, "[5]": {"tested_on": "patients with mild-to-moderate schizophrenia", "test": "Safety and tolerability", "assay_type": "in vivo, human", "how_it_was_run": "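Patients were randomized 1:1:1:1 to oral test compound (25, 50 or 100 mg) or placebo once daily for 14 days, double-blind. Assessments were AEs, vital signs, 12-lead ECG, clinical laboratory tests, physical examination, CGI-I, PANSS, C-SSRS, Snellen visual acuity and Ishihara colour vision. End-of-treatment visit came 7–14 days after the last dose. All dosed patients were included, and results were summarized descriptively.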"}, "[6]": {"tested_on": "patients with mild-to-moderate probable Alzheimer's disease", "conditions": "cited from earlier work"}, "[7]": {"conditions": "steady state vs single dose, 25 to 100 mg"}, "[8]": {"conditions": "phase II placebo-controlled study"}},
  "note": "Where two headings read alike, the source gives them in different places.",
  "data": [
    {"smiles": "O=c1[nH]c(Cc2ccccn2)nc2c1cnn2C1CCOCC1", "note": "[BI 409306]", "values": [
      {"measurement": "maximum concentration in CSF as % of the maximum plasma concentration", "setting": "[1]", "result": 28.31, "unit": "%"},
      {"measurement": "dose proportionality of exposure", "setting": "[2]; 25- to 100-mg dose range", "result": "dose-proportional from 50 to 100 mg"},
      {"measurement": "gCV% of exposure (inter-individual variability)", "setting": "[2]; CYP2C19 µM predicted phenotype", "result": 154, "unit": "%"},
      {"measurement": "gCV% of exposure (inter-individual variability)", "setting": "[2]; CYP2C19 EM predicted phenotype", "result": 152, "unit": "%"},
      {"measurement": "gCV% of exposure (inter-individual variability)", "setting": "[2]; CYP2C19 IM predicted phenotype", "result": 48.4, "unit": "%"},
      {"measurement": "exposure by CYP2C19 predicted phenotype", "setting": "[2]; IM, EM, UM patients", "result": "highest in patients with the CYP2C19 IM predicted phenotype, followed by EM and UM patients"},
      {"measurement": "half-life", "setting": "[2]; human, plasma, oral", "result": "1.1 to 1.85", "unit": "h"},
      {"measurement": "gCV of AUC0−∞ (inter-individual variability), range over dose groups", "setting": "[2]; single dose", "result": "98.4% to 108%"},
      {"measurement": "gCV of C max (inter-individual variability), range over dose groups", "setting": "[2]; single dose", "result": "73.3% to 106%"},
      {"measurement": "time to reach C max", "setting": "[2]; single dose, across 25, 50, 100 mg", "result": "30 to 45", "unit": "min"},
      {"measurement": "gCV of AUCtau,ss (inter-individual variability), range over dose groups", "setting": "[2]; steady state", "result": "86.8% to 112%"},
      {"measurement": "gCV of C max,ss (inter-individual variability), range over dose groups", "setting": "[2]; steady state", "result": "74.4% to 90.9%"},
      {"measurement": "accumulation ratio AUC, range over dose groups", "setting": "[2]; [7]", "result": "0.758–1.13"},
      {"measurement": "accumulation ratio C max, range over dose groups", "setting": "[2]; [7]", "result": "0.768–1.40"},
      {"measurement": "cGMP in rat cerebrospinal fluid (CSF) and prefrontal cortex", "setting": "cGMP [3]", "result": "dose-dependent increase"},
      {"measurement": "frequency of eye disorders", "setting": "healthy male volunteers; healthy male Chinese and Japanese subjects receiving BI 409306", "result": 29.8, "unit": "%"},
      {"measurement": "time to resolution of visual AEs / eye disorders", "setting": "healthy male volunteers; healthy male volunteers", "result": "1 to 2", "unit": "h"},
      {"measurement": "effect on long-term potentiation (LTP)", "setting": "rat hippocampal slices", "result": "significant enhancement of long-term potentiation"},
      {"measurement": "memory performance", "setting": "memory performance", "result": "improved memory performance"},
      {"measurement": "cGMP in the CSF", "setting": "cGMP [4]", "result": "dose- and concentration-dependent increase"},
      {"measurement": "mean change from baseline in total PANSS score", "setting": "[5]; 25 mg qd, day 7", "result": "−0.1"},
      {"measurement": "mean change from baseline in total PANSS score", "setting": "[5]; 25 mg qd, day 13", "result": 2.3},
      {"measurement": "mild suicidal ideation after treatment initiation (C-SSRS score = 1), patients", "setting": "[5]; 50 mg qd", "result": "one patient"},
      {"measurement": "mean change from baseline in total PANSS score", "setting": "[5]; 50 mg qd, day 7", "result": "−0.2"},
      {"measurement": "mean change from baseline in total PANSS score", "setting": "[5]; 50 mg qd, day 13", "result": 0.0},
      {"measurement": "mean change from baseline in total PANSS score", "setting": "[5]; 100 mg qd, day 7", "result": "−1.4"},
      {"measurement": "mean change from baseline in total PANSS score", "setting": "[5]; 100 mg qd, day 13", "result": "−3.6"},
      {"measurement": "effect on mean pupil diameter relative to placebo", "setting": "[5]; 25, 50, 100 mg qd", "result": "negligible effect"},
      {"measurement": "CGI-I, overall disease status", "setting": "[5]; 25, 50, 100 mg qd 14 days", "result": "no change or minimal improvement"},
      {"measurement": "changes in laboratory parameters, vital signs, or ECGs", "setting": "[5]; 25, 50, 100 mg qd 14 days", "result": "No clinically relevant or dose-related changes"},
      {"measurement": "deaths, serious AEs, discontinuation due to AEs", "setting": "[5]; 25, 50, 100 mg qd 14 days", "result": "no deaths, serious AEs or discontinuation due to AEs"},
      {"measurement": "intensity of AEs", "setting": "[5]; 25, 50, 100 mg qd 14 days", "result": "mild"},
      {"measurement": "tolerability", "setting": "[5]; 25, 50, 100 mg qd 14 days", "result": "well tolerated"},
      {"measurement": "color discrimination (Ishihara plates)", "setting": "[5]; all treatment groups", "result": "normal at maximum time points in all the patients"}
    ]},
    {"smiles": "C[C@@H]1CN(Cc2ncccn2)C[C@H]1c1nc2c(cnn2C2CCOCC2)c(=O)[nH]1", "note": "[PF-04447943]", "values": [
      {"measurement": "efficacy vs placebo in cognition, behavior, clinician-rated global change", "setting": "[6]; 12-week treatment", "result": "not more effective than placebo"},
      {"measurement": "estimated median exposure relative to the IC50", "setting": "[6]; [8]", "result": "remained above the IC50 for the entire dosing duration"},
      {"measurement": "maximal concentrations relative to the IC50", "setting": "[6]; [8]", "result": "approximately five times the IC50"}
    ]}
  ]
}
